# Laboratory results: ChEMBL document CHEMBL1131577, “Auxiliary agents for the peroral administration of peptide and protein drugs: synthesis and evaluation of novel pepstatin analogues” (J Med Chem, 1998)
# Target: Pepsin A (Homo sapiens, UniProt P0DJD9)
# Test: Inhibitory activity against pepsin as oxidation of o-phenylenediamine by Horse radish peroxidase (Pepsin sensitive)
# Outline: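 Pepsin (1 mg, 40 units, per mL of 0.05 N HCl, freshly prepared) mixed with test compound serially diluted 1:2 in DMSO, then 37.5 µg horseradish peroxidase in 0.05 N HCl added; incubated 2 h at 37 °C, then diluted 1:2 in 0.05 N HCl. Residual peroxidase oxidation of o-phenylenediamine (phosphate buffer pH 6.5, H2O2) ran 10 min at room temperature, read at 492 nm. Pepstatin dilutions served as reference.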
# Pepsin A, sequence (P0DJD9 whole entry): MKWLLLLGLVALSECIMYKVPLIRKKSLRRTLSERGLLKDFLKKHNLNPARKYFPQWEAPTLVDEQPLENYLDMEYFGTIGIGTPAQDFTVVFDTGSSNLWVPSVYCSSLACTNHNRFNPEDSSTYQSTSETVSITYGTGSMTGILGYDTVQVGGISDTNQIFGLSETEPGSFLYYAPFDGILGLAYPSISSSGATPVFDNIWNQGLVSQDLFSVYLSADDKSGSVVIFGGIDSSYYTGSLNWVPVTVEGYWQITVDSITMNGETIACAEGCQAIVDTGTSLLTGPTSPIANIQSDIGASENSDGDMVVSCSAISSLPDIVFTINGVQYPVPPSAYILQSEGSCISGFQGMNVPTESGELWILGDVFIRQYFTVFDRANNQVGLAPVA
row,SMILES,IC50 [nM]
1,CCCCC(O)[C@@H](NC(=O)[C@@H](NC(=O)[C@@H](NC(=O)OC(C)(C)C)C(C)C)C(C)C)[C@@H](C)CC (stereo not given in full),33000
2,CCCCCCCCC(O)[C@H](CCC)NC(=O)[C@@H](NC(=O)[C@@H](NC(=O)OC(C)(C)C)C(C)C)C(C)C (stereo not given in full),1070
3,CCCCC(O)[C@H](CCC)NC(=O)[C@@H](NC(=O)[C@@H](NC(=O)OC(C)(C)C)C(C)C)C(C)C (stereo not given in full),910
4,CCCCCCC(O)[C@@H](NC(=O)[C@@H](NC(=O)[C@@H](NC(=O)OC(C)(C)C)C(C)C)C(C)C)[C@@H](C)CC (stereo not given in full),27000
5,CCCCCCC(O)[C@H](CCC)NC(=O)[C@@H](NC(=O)[C@@H](NC(=O)OC(C)(C)C)C(C)C)C(C)C (stereo not given in full),700
6,CCCCC(O)[C@H](CC(C)C)NC(=O)[C@@H](NC(=O)[C@@H](NC(=O)OC(C)(C)C)C(C)C)C(C)C (stereo not given in full),1240
7,CC(C)CC(=O)N[C@H](C(=O)N[C@H](C(=O)N[C@@H](CC(C)C)[C@@H](O)CC(=O)N[C@@H](C)C(=O)N[C@@H](CC(C)C)[C@@H](O)CC(=O)O)C(C)C)C(C)C [PEPSTATIN],59

# Next, values leading:
row,IC50 [nM],SMILES
1,790,CCCCCCCCC(O)[C@H](CC(C)C)NC(=O)[C@@H](NC(=O)[C@@H](NC(=O)OC(C)(C)C)C(C)C)C(C)C (stereo not given in full)
2,15000,CCCCCCCCC(O)[C@@H](NC(=O)[C@@H](NC(=O)[C@@H](NC(=O)OC(C)(C)C)C(C)C)C(C)C)[C@@H](C)CC (stereo not given in full)
3,830,CCCCCCC(O)[C@H](CC(C)C)NC(=O)[C@@H](NC(=O)[C@@H](NC(=O)OC(C)(C)C)C(C)C)C(C)C (stereo not given in full)
